The values below come from ChEMBL document CHEMBL1123395, “Correlation of the in vitro cytotoxic and in vivo antitumor activities of gold(I) coordination complexes” (J Med Chem, 1986).

Assay [1] concerns P388. Kind of assay: Concentration that reduces the number of colonies formed by 50% in a clonogenic assay with P388 leukemia cells. The assay is classed as functional, cell-based, Mus musculus. An outline of the steps: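 P388 cells were kept in suspension culture. Colony-forming assay was run in 0.17% agarose, with colony formation and IC50 (50% reduction in colonies versus controls) measured as in the B16 assay. That assay used a 2 h exposure and 5 days of colony growth.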

The next assay has as its system B16. Kind of assay: Concentration that reduces the number of colonies formed by 50% in a clonogenic assay with B16 mouse melanoma cells. It is filed as functional, cell-based. An outline of the steps:
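B16 melanoma F10 monolayers were grown in MEM with 10% calf serum. Cells were plated at 5000/plate and attached overnight. They were exposed to compound for 2 h, diluted from a 2 mM ethanol stock into MEM, then washed with PBS. Colonies of more than 50 cells were grown for 5 days at 37 °C and stained with crystal violet, in triplicate. IC50 is the 50% reduction in colonies versus controls.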

For another assay, the system named is Mus musculus. Kind of assay: Maximally tolerated dose (MTD) in tumor bearing mice on a daily times 5 ip regimen. The assay is classed as functional, organism-based. In short, it runs like this:
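B6D2F1 mice inoculated ip with 10^6 P388 leukemia cells, randomized into groups of six after the inoculum was checked sterile in thioglycolate broth. Dosing ip on days 1-5, starting 24 h after inoculation. Vehicle was DMA, ethanol and Cremophor (10% final), diluted with saline for lower doses and prepared just before injection. Mortality monitored daily up to 45 days.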

The test system of assay [2] is P388. The assay is described as follows: Ratio of in vitro cytotoxic potency in P388 / B16 cell lines. It is filed as functional, cell-based. The note with it: Mus musculus. An outline of the steps: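 Ratio of IC50 in the P388 colony-forming assay (0.17% agarose) to IC50 in the B16 clonogenic assay. Both assays used a 2 h drug exposure and counted colonies against controls.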

Assay [3] has as its system P388. The assay is described as follows: Antitumor activity expressed as increase in median life span (ILS) measured in mice inoculated (ip) with P388 leukemia cells. It is filed as functional, organism-based. The note with it: Mus musculus. An outline of the steps: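 Mice B6D2F1, inoculated ip with 10^6 P388 leukemia cells. After 24 h, with the inoculum confirmed free of bacteria by thioglycolate broth, mice were randomized into groups of six. Dosing was ip on days 1-5. The vehicle held DMA, ethanol and Cremophor at 10% final, with dilutions in saline. Mice were monitored daily for 45 days. ILS is the % increase in MST over untreated controls. The value reported is the maximum ILS from dose-response studies bracketing the maximally tolerated dose.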

Consider “GOLD SODIUM THIOMALATE [listing 1 of 2 here]”, for which the half-maximal inhibitory concentration (IC50) (commonly the point on the concentration scale where inhibition reaches its midpoint) with P388 [1] turned out to be 100 µM; with B16, 60 µM.
In turn, “GOLD SODIUM THIOMALATE [listing 2 of 2 here]” came in with an MTD with Mus musculus of 300 µM/kg. For the same substance, in the assay on P388 [2], the Ratio came to 1.67. Also, the ILSmax in the assay with P388 [3] turned out to be 24%.
